In ChEMBL document CHEMBL1134965, “Discovery and biological characterization of capromorelin analogues with extended half-lives” (Bioorg Med Chem Lett, 2002):

How the values were obtained:
[1] = Lipophilicity by octanol water distribution coefficient; assay type: physicochemical
[2] = Plasma elimination half-life (08 h) was determined in canine following intravenous (iv) administration (1 mg/kg).; assay type: ADME, organism-based, Canis lupus familiaris; details: dog
How it was run: (§1)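 Male beagle dogs given 1 mg/kg intravenously. Plasma sampling gave clearance, volume of distribution and elimination half-life, with half-life calculated over 0–8 h.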

Rattus norvegicus [3] = experiment: In vivo effective dose required for 50% stimulation of GH release in anesthetized rat model.; assay type: functional
How it was run: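 Anesthetized Wistar rats given compound iv, with GH release as read-out. ED50 (mg/kg) is the average of triplicate experiments.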

[4] = Plasma clearance was determined in canine following intravenous (iv) administration of drug (1 mg/kg).; assay type: ADME, organism-based, Canis lupus familiaris; details: dog; how it was run: as §1
Rattus norvegicus [5] = organism: Rattus norvegicus; experiment: In vitro effective concentration required for 50% stimulation of GH release in rat pituitary cell cultures.; assay type: functional; details: Pituitary gland cell
How it was run: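 Rat pituitary cell cultures exposed to compound. Released GH was quantified by rat-specific double-antibody radioimmunoassay. EC50 is the average of triplicate experiments.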

[6] = biological target: Growth hormone secretagogue receptor type 1 (Homo sapiens, UniProt Q92847); experiment: In vitro binding affinity against human type 1a growth hormone secretagogue receptor (hGHS-R1a), using [125I]ghrelin as radioligand.
How it was run: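 Competitive displacement of [125I]-ghrelin from membranes of HEK293 cells over-expressing hGHS-R1a. Ki values are the average of duplicate experiments.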

[7] = Volume of distribution was determined in canine following intravenous (iv) administration of drug (1 mg/kg).; assay type: ADME, organism-based, Canis lupus familiaris; details: dog, in vivo; how it was run: as §1
[8] = (§2) Bioavailability; assay type: ADME, organism-based; details: rat, in vivo
How it was run: (§3)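 Bioavailability of the free base from a 1 mgA/kg oral dose compared with a 1 mgA/kg iv dose. Measured in female Sprague–Dawley rats and in male and female beagle dogs.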

[9] = Volume of distribution was determined in female Sprague-Dawley rats following intravenous (iv) administration of drug (1 mg/kg).; assay type: ADME, organism-based; details: rat, in vivo
How it was run: (§4)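 Female Sprague–Dawley rats given a 1 mgA/kg (free base equivalents) iv dose. Plasma drug levels gave mean Vd, CL and t1/2.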

[10] = Maximum plasma concentration at a 1 mg/kg oral dose in female Sprague-Dawley rats; assay type: ADME, organism-based; set-up: dose 1 mg/kg, route oral; details: rat
How it was run: (§5)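 Female Sprague–Dawley rats dosed orally at 1 mgA/kg (free base equivalents). Plasma concentration–time profile gave Cmax, Tmax and apparent oral t1/2.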

[11] = Time taken by the compound to achieve maximum plasma concentration at a 1 mg/kg oral dose in female Sprague-Dawley rats; assay type: ADME, organism-based; set-up: dose 1 mg/kg, route oral; details: rat; how it was run: as §5
[12] = Time taken by the compound to achieve maximum plasma concentration at a 1 mg/kg oral dose in male and female Beagle dogs.; assay type: ADME, organism-based, Canis lupus familiaris; set-up: dose 1 mg/kg, route oral; details: both, dog
How it was run: (§6)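 Male and female beagle dogs given a single 1 mgA/kg oral dose (free base equivalents). Plasma profile gave Cmax, Tmax and apparent oral t1/2.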

[13] = as §2; assay type: ADME, organism-based, Canis lupus familiaris; details: dog, in vivo; how it was run: as §3
[14] = Maximum plasma concentration at a 1 mg/kg oral dose in male and female Beagle dogs.; assay type: ADME, organism-based, Canis lupus familiaris; set-up: dose 1 mg/kg, route oral; details: both, dog; how it was run: as §6
[15] = Plasma elimination half-life was determined in female Sprague-Dawley rats following intravenous (iv) administration of drug (1 mg/kg).; assay type: ADME, organism-based; details: rat; how it was run: as §4
[16] = (§7) Oral half life was determined; assay type: ADME, organism-based, Canis lupus familiaris; […]
[17] = Plasma clearance was determined in female Sprague-Dawley rats following intravenous (iv) administration of drug (1 mg/kg).; assay type: ADME, organism-based; details: rat; how it was run: as §4
[18] = as §7; assay type: ADME, organism-based; details: rat, in vivo; how it was run: as §5

Growth hormone secretagogue receptor type 1, sequence (Q92847 whole entry): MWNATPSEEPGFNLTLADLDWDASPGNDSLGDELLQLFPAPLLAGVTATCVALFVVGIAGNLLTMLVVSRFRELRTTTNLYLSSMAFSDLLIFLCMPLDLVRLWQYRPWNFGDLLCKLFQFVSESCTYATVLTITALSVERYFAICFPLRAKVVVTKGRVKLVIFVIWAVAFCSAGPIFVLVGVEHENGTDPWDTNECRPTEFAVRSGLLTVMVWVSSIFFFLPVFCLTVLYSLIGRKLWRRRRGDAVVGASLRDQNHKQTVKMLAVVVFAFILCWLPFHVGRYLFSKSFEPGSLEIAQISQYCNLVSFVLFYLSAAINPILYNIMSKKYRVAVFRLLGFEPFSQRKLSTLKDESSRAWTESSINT

Compound	logD [1]	half-life [2] [h]	clearance [4] [mL/min/kg]	EC50 (Rattus norvegicus [5]) [nM]	Ki [6] [nM]	Vd [7] [L/kg]	bioavailability [8] [%]	Vd [9] [L/kg]	Cmax [10] [ng/mL]	Tmax [11] [h]	Tmax [12] [h]	bioavailability [13] [%]	Cmax [14] [ng/mL]	half-life [15] [h]	half-life [16] [h]	clearance [17] [mL/min/kg]	half-life [18] [h]	ED50 (Rattus norvegicus [3]) [mg/kg]
CC(C)(N)C(=O)N[C@H](COCc1ccc(F)c(F)c1)C(=O)N1CCC2=NN(CC(F)(F)F)C(=O)C2(Cc2ccccc2)C1 (stereo not given in full)	3	4.7	13	2	0.45	5.1												> 10
CN1N=C2CCN(C(=O)[C@@H](COCc3ccc(F)c(F)c3)NC(=O)C(C)(C)N)CC2(Cc2ccccc2)C1=O (stereo not given in full)	1.7	2.7	17	10	18	3.5												0.3
CC(C)(N)C(=O)N[C@H](COCc1ccc(F)cc1F)C(=O)N1CCC2=NN(CC(F)(F)F)C(=O)[C@]2(Cc2ccccn2)C1	1.6	3.7	5.3	3	5	1.5	59	4.9	88	0.25	1.3	77	260	1.9	4.2	46	3.9	0.1

The next lines start with results.

logD [1]	half-life [2] [h]	clearance [4] [mL/min/kg]	EC50 (Rattus norvegicus [5]) [nM]	Ki [6] [nM]	Vd [7] [L/kg]	bioavailability [8] [%]	Vd [9] [L/kg]	Cmax [10] [ng/mL]	Tmax [11] [h]	Tmax [12] [h]	bioavailability [13] [%]	Cmax [14] [ng/mL]	half-life [15] [h]	half-life [16] [h]	clearance [17] [mL/min/kg]	half-life [18] [h]	Compound	ED50 (Rattus norvegicus [3]) [mg/kg]
1.7	1.3	19	3	7	2												CN1N=C2CCN(C(=O)[C@@H](COCc3ccccc3)NC(=O)C(C)(C)N)C[C@@]2(Cc2ccccc2)C1=O [CAPROMORELIN]	0.05
2.9	2.5	13			2.2												CC(C)(N)C(=O)N[C@H](COCc1ccccc1)C(=O)N1CCC2=NN(C(C)(C)C)C(=O)C2(Cc2ccccc2)C1 (stereo not given in full)	
2.9	3.9	19	4	0.34	5.9												CC(C)(N)C(=O)N[C@H](COCc1ccc(F)c(F)c1)C(=O)N1CCC2=NN(C(C)(C)C)C(=O)C2(Cc2ccccc2)C1 (stereo not given in full)	> 10
